Results taken from paper PMC7606181 (Acta Pharmaceutica Sinica. B, 2019).

Tests used:
[1] = tested on: 4T1 cells; assay: Cytotoxicity MTT assay; assay type: cell-based, mouse
[2] = Pharmacokinetic assay; assay type: in vivo, BALB/c mice
[3] = tested on: 4T1 cells; assay: Scratch healing assay; assay type: cell-based, mouse; details: 12 h
Procedure, shortened: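 4T1 monolayers at about 90% confluence were scratched in a straight line and rinsed with PBS. They were then incubated 12 h in medium with PBS or test agents (GEM-equivalent 0.1 μg/mL). Images were taken at 0 and 12 h, and healing rate was calculated by image analysis.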

[4] = HE staining of major organs; assay type: in vivo, BALB/c mice; details: after treatment, compared with PBS group
[5] = Hematological analysis and serum biochemical analysis; assay type: in vivo, BALB/c mice; details: mice, i.v., GEM-equivalent 4 mg/kg, 5 times
Procedure, shortened: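 Mice were split into 4 groups (n = 3): PBS or test preparations i.v. at GEM-equivalent 4 mg/kg, every 2 days for 5 doses. After treatment, blood was taken for haematology and serum for biochemistry.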

[6] = Long-term stability in water at 4 °C; assay type: physicochemical
Procedure, shortened: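 Micelle solutions at 0.5 mg/mL in water were stored at 4 °C, alongside a TPGS-stabilised prodrug formulation as control. Appearance and particle size were recorded until precipitation appeared.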

[7] = tested on: MMP-9; details: cited from earlier work
[8] = tested on: 4T1 tumor-bearing mice; assay: In vivo tumor-targeting assay and biodistribution; parameters: species or system BALB/c mice; details: i.v.
Procedure, shortened: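 Female BALB/c mice (about 5 weeks) carried mammary-pad 4T1 tumours (1 × 10^6 cells) and were used on day 10. Groups (n = 9) got PBS, DiD-loaded micelles or free DiD in propylene glycol/PBS 1:1, at 20 μg DiD per mouse via tail vein. Whole-body imaging at 1–24 h; ex vivo organ imaging at 4, 8 and 24 h (3 per point); confocal of 24 h tumour sections.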

[9] = tested on: platelets adhering to 4T1 cells; assay: Interaction of tumor cells with platelets; assay type: cell-based, mouse; details: LMWH-equivalent 80 μg/mL, compared with PBS group
Procedure, shortened: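 4T1 cells at about 80% confluency were pre-incubated 20 min with test agents or PBS (LMWH-equivalent 80 μg/mL). Washed platelets from fresh blood were labelled with 5 μmol/L calcein AM, added, and co-cultured 2 h. After washing, cells were lysed in DMSO and fluorescence read at Ex 490 / Em 515 nm.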

[10] = Content of GEM; assay type: physicochemical; details: toluidine blue spectrophotometry
Procedure, shortened: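 LMWH content: samples at 40 μg/mL were mixed with 0.005% toluidine blue in PBS (pH 7.4) and shaken 30 s. Hexane was added and shaken 1 min, and the aqueous layer was read at 630 nm. GEM content: acid/CuCl2 hydrolysis at 70 °C for 12 h, then filtration and C18 HPLC. Mobile phase was ammonium acetate pH 5.7/methanol 90:10 at 1 mL/min, UV 268 nm.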

[11] = tested on: MMP-9; assay: Detection of MMP-9 by Western blot in 4T1 cells; assay type: cell-based, mouse; details: 24 h, LT 100 μg/mL, LMWH 60 μg/mL
Procedure, shortened: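 4T1 cells at about 60% confluency were exposed for 24 h to fresh medium containing test agents or PBS. Lysates were centrifuged at 15,700×g, 4 °C, 15 min. Supernatant proteins were run on 6% SDS-PAGE and blotted to PVDF. Blots were probed with MMP-9 antibody and HRP-labelled anti-goat secondary, then imaged.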

[12] = tested on: red blood cell (RBC) suspension from mouse; assay: Hemolysis assay; assay type: cell-based; details: 0.3% Triton
[13] = Tail bleeding assay; assay type: in vivo, BALB/c mice; details: mice, i.v., LMWH-equivalent 20 mg/kg, 30 min after injection, versus PBS
Procedure, shortened: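 Mice were split into 3 groups (n = 3): PBS or test agents i.v. at LMWH-equivalent 20 mg/kg. At 30 min, 3 mm of tail tip was cut and the tail immersed in PBS at 37 °C. The endpoint was time to complete cessation of bleeding.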

[14] = tested on: 4T1 solid tumor; assay: In vivo anti-tumor assay, 4T1 solid tumor model; parameters: species or system BALB/c mice; details: day 18
Procedure, shortened: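 Female BALB/c mice received 1 × 10^6 4T1 cells in the mammary pad. From day 5 they were grouped (n = 6) and dosed via tail vein with PBS or test preparations. Doses were GEM-equivalent 4 mg/kg and LMWH-equivalent 18.4 mg/kg, every 2 days for 5 doses. On day 18, tumours and major organs were taken for H&E staining.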

[15] = female, BALB/c, mouse, plasma, iv, 4 mg/kg

## Nc1ccn([C@@H]2O[C@H](CO)[C@@H](O)C2(F)F)c(=O)n1 [GEM, Gemcitabine]
[1]; MTT, 48 h
  cytotoxicity: concentration-dependent cytotoxicity
[1]; concentration of GEM more than 0.037 μg/mL
  relative cytotoxicity: more cytotoxic than GLT
[2]; [15]
  clearance: 5.67 mL/min/kg
  half-life: 36.9 ± 2.22 min
[2]; mice, i.v., GEM-equivalent 4 mg/kg, plasma GEM
  V1: 0.027 ± 0.015 L/kg
[3]
  scratch healing rate (in words, versus PBS): healing rates decreased
[4]
  HE staining of other organs: myocardial rupture and glomerular effusion
[5]
  levels of CK (creatine kinase) in serum: increased
[5]; compared with PBS group
  number of white blood cells (WBC) and neutrophilic granulocyte (Gran): decrease

## Cc1c(C)c2c(c(C)c1OC(=O)CCC(=O)Nc1ccn(C3OC(CO)C(O)C3(F)F)c(=O)n1)CCC(C)(CCCC(C)CCCC(C)CCCC(C)C)O2 (stereo not shown) [GT, GEM-TOS]
[6]
  long-term stability (appearance, particle size): aggregated to form precipitates in 6 h

## Cc1c(C)c2c(c(C)c1OC(=O)CCC(=O)O)CC[C@@](C)(CCC[C@H](C)CCC[C@H](C)CCCC(C)C)O2 [TOS, D-α-tocopherol succinate]
[7]
  secretion of MMP-9 in B16F10 cells: inhibited

## CCCCCCCCCCCCCCCCCCN1C(=CC=CC=CC2=[N+](CCCCCCCCCCCCCCCCCC)c3ccccc3C2(C)C)C(C)(C)c2ccccc21 [free DiD, 1,1′-dioctadecyl-3,3,3′,3′-tetramethylindodicarbocyanine]
[8]
  main site of signal: mainly showed in liver

## LMWH-TOS [LT]
[1]; up to 250 μg/mL
  cell viability: almost did not affect cell viability
[9]
  number of adhesive platelets on tumor cells: significantly decreased
[10]
  content of LMWH: 47%
[11]
  MMP-9 secreted by 4T1 cells: significantly inhibited

## Triton
[12]
  erythrocyte lysis (positive control): complete cell lysis

## low-molecular-weight heparin [LMWH]
[9]
  number of adhesive platelets on tumor cells: significantly decreased
[3]
  scratch healing rate (in words, versus PBS): healing rates decreased
[13]
  bleeding time: no significant difference
[11]
  MMP-9 secreted by 4T1 cells: did not have obvious effect
[14]
  HE staining of tumor: retained their complete microstructures
